# Columns and labels:
# [1] = system: LPS-activated RAW264.7 macrophages; assay: Nitric oxide production; type: cell-based, mouse; conditions: for effect of co-incubation on NO reduction by RID-B: ligand 5 μM with RID-B 1 μM
# [2] = system: LPS-activated RAW264.7 macrophages; assay: IL-6 release; type: cell-based, mouse; conditions: LPS 500 ng/ml, 48 h
# [3] = system: LPS-activated RAW264.7 macrophages; assay: TNF-α release; type: cell-based, mouse; conditions: LPS 500 ng/ml, 48 h; for effect of co-incubation with RID-B on TNF-α levels: ligand with RID-B
# [4] = system: RAW264.7 mouse macrophage cells; assay: Cell viability; type: cell-based; conditions: for effect of co-incubation on RID-B cytotoxicity: with RID-B 10 μM, LPS 500 ng/ml
# [5] = system: primary bone marrow macrophages; assay: Osteoclast differentiation with TRAP staining; type: cell-based, mouse; conditions: for effect on osteoclast development, ligand alone: receptor-saturating concentration, without RID-B; for effect of co-incubation on anti-osteoclastogenic effect of RID-B: with RID-B 300 nM; for number of osteoclasts: N = 4
# human CB1 receptors = human CB1 receptors (Homo sapiens, UniProt P21554); assay: Competition receptor binding vs [3H]CP-55,940, CHO-hCB1 membranes; conditions: RID-B 1 μM; radioligand 0.2 nM; initial binding screen, data not shown
# human CB2 receptors [6] = target: T1, human CB2 receptors (Homo sapiens, UniProt P34972); assay: Competition receptor binding vs [3H]CP-55,940, CHO-hCB2 membranes
# human CB2 receptors [7] = target: T1, human CB2 receptors; assay: [35S]GTPγS binding; type: biochemical
# human CB2 receptors [8] = target: T1, human CB2 receptors; assay: Forskolin-stimulated adenylyl cyclase activity in CHO-hCB2 cells; type: cell-based
# [9] = system: LPS-activated RAW264.7 macrophages; assay: IL-1α release; type: cell-based, mouse; conditions: RID-B 1 μM; LPS 500 ng/ml, 48 h
# Method in brief: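 RAW264.7 mouse macrophages pre-incubated 1 h with test compound, then stimulated with LPS 500 ng/ml for 48 h. Media collected and stored at −20 °C. Mouse IL-1α measured by ELISA kit per manufacturer's instructions.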
# [10] = system: CHO cells devoid of CB2 receptors; assay: G-protein activity in CHO cells devoid of CB2 receptors; type: biochemical, Chinese hamster; conditions: data not shown
# [11] = system: CHO cells not expressing cannabinoid receptors; assay: Intracellular cAMP in CHO cells not expressing cannabinoid receptors; type: cell-based, Chinese hamster; conditions: data not shown
# T1 sequence (P34972 whole entry): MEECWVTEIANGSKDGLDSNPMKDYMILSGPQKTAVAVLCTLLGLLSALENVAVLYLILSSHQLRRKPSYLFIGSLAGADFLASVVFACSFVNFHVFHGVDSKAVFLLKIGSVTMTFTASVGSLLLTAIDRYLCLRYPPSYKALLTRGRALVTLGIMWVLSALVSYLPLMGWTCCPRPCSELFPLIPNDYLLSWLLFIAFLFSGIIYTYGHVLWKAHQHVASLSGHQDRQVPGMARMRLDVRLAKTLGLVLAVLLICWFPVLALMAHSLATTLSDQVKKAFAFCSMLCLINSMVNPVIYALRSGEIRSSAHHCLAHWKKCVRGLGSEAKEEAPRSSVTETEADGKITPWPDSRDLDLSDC
# Sequence of human CB1 receptors (P21554 whole entry): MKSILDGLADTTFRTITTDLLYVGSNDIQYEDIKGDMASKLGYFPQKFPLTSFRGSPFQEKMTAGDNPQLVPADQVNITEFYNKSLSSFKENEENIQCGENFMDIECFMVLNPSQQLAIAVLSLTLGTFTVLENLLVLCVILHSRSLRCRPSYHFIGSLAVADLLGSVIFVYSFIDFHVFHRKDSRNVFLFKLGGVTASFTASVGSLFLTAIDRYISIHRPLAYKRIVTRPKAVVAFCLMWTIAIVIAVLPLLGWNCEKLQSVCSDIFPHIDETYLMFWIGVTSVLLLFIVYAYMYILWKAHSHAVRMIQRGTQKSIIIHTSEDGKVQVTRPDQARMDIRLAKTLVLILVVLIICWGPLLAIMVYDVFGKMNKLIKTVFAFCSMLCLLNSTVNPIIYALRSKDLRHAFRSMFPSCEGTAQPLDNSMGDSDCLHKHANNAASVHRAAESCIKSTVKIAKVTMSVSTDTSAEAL
compound,measurement,setting,value
Cc1c(C(=O)NN2CCOCC2)nn(-c2ccc(Cl)cc2Cl)c1-c1ccc(I)cc1 [AM-281],effect of co-incubation on NO reduction by RID-B,"[1]; LPS 500 ng/ml, 48 h",did not alter NO levels compared to RID-B administered alone
same,"IL-6 level, ligand alone","[2]; without RID-B, N = 4",1040 ± 119.4 pg/mL
same,"TNF-α level, ligand alone","[3]; without RID-B, N = 4",21.3 ± 0.21 ng/mL
same,effect of co-incubation with RID-B on TNF-α levels,[3],significantly increases TNF-α levels
same,effect of co-incubation on RID-B cytotoxicity,[4],attenuated
same,"effect on osteoclast development, ligand alone",[5],significantly reduce osteoclast development
same,effect of co-incubation on anti-osteoclastogenic effect of RID-B,[5],little consequence on the effects of RID-B
SR-144528 [reference compound],effect of co-incubation on NO reduction by RID-B,"[1]; LPS 500 ng/ml, 48 h",did not alter NO levels compared to RID-B administered alone
"CCC(=C(c1ccc(OCCN2CCCC2)cc1)c1ccc(OCCN2CCCC2)cc1)c1ccccc1 [RID-B, ridaifen-B]","displacement of [3H]-CP-55,940 from human CB1 receptors",human CB1 receptors,> 50%
same,"displacement of [3H]-CP-55,940 from human CB2 receptors","human CB2 receptors [6]; RID-B 1 μM, radioligand 0.2 nM, initial binding screen, data not shown",> 50%
same,selectivity (affinity) for CB2 over CB1 receptors,human CB2 receptors [6]; ratio of Ki values,17 fold
same,G-protein activation Imax (decrease below basal levels),"human CB2 receptors [7]; inverse agonism, N = 3",−31.2 ± 0.37%
same,"Imax, increase of adenylyl cyclase activity (elevated cAMP levels)","human CB2 receptors [8]; 10 μM forskolin, inverse agonism, N = 3",398 ± 30%
same,"decrease in the potency of WIN-55,212-2 to inhibit adenylyl cyclase activity","human CB2 receptors [8]; RID-B 3 μM co-incubation, efficacy unchanged, parallel rightward shift",11.2 fold
same,Kb,"human CB2 receptors [8]; read-out: antagonist dissociation constant (Kb), RID-B 3 μM against WIN-55,212-2, N = 3",294 nM
same,effect on EC50 values of LPS for NO production,"[1]; RID-B 300 nM, 500 nM, 1 μM",did not alter the EC50 values of LPS
same,reduction of NO production vs cells treated only with LPS,"[1]; RID-B 1 μM alone, LPS 500 ng/ml, 48 h, N = 10",30.1 ± 5.1%
same,NO reduction,"[1]; RID-B 1 μM co-incubated with CP-55,940 2 μM, LPS 500 ng/ml, 48 h, N = 10",9.3 ± 4.6%
same,NO levels reduced to,"[1]; RID-B 1 μM co-incubated with JWH-015 5 μM, LPS 500 ng/ml, 48 h, N = 4",51.1 ± 6.4%
same,Emax of LPS-induced NO production,"[1]; co-incubation with RID-B 300 nM, 48 h, N = 3",19.4 ± 3.8 µM
same,Emax of LPS-induced NO production,"[1]; co-incubation with RID-B 500 nM, 48 h, N = 3",22.0 ± 9.9 µM
same,Emax of LPS-induced NO production,"[1]; co-incubation with RID-B 1 μM, 48 h, N = 4",18.2 ± 4.7 µM
same,IL-1α level,[9],73.1 ± 4.7 pg/mL
same,reduction of IL-1α level,[9],52.3%
same,reduction of LPS-induced IL-6 increase,[2]; RID-B 1 μM,45%
same,IL-6 level,"[2]; RID-B 1 μM, N = 4",349.9 ± 34.9 pg/mL
same,effect on TNF-α levels,[3]; RID-B 1 μM,slight but non-significant increase in TNF-α levels
same,decrease of cell viability,"[4]; RID-B 10 μM alone, 4 h exposure to LPS, N = 4",34.0 ± 5.4%
same,effect on cell viability,"[4]; RID-B 1 or 3 μM, forty-eight hour exposure to LPS 500 ng/ml",no effect on cell viability
same,number of osteoclasts,"[5]; RID-B 300 nM alone, vehicle 339.1 ± 15.6",174.4 ± 19.2 osteoclasts per well
same,number of osteoclasts,[5]; RID-B 300 nM co-incubated with AM-630,94.6 ± 15.6 osteoclasts per well
same,maximal decrease in the number of osteoclasts,"[5]; RID-B 300 nM, M-CSF and RANKL, 4 days, drugs on days 2 and 3",48.6%
same,effect on G-protein activity,[10],no effect on G-protein activity
same,effect on intracellular cAMP levels,[11],does not alter intracellular cAMP levels
"CCCCCCC(C)(C)c1ccc(C2CC(O)CCC2CCCO)c(O)c1 (stereo not drawn) [CP-55,940, 5-(1,1-dimethylheptyl)-2-[5-hydroxy-2-(3-hydroxypropyl)cyclohexyl]phenol]",Emax,human CB2 receptors [7]; read-out: G-protein activation Emax,25.4 ± 3%
same,effect of co-incubation with RID-B on TNF-α levels,[3],have no effect
same,effect of co-incubation on RID-B cytotoxicity,[4],attenuated
same,"effect on osteoclast development, ligand alone",[5],marginally reduced osteoclast formation
same,effect of co-incubation on anti-osteoclastogenic effect of RID-B,[5],significantly attenuated the anti-osteoclastogenic effects produced by RID-B
COc1ccc(C(=O)c2c(C)n(CCN3CCOCC3)c3cc(I)ccc23)cc1 [AM-630],effect of co-incubation on NO reduction by RID-B,"[1]; LPS 500 ng/ml, 48 h",did not alter NO levels compared to RID-B administered alone
same,effect of co-incubation with RID-B on TNF-α levels,[3],significantly increases TNF-α levels
same,number of osteoclasts,"[5]; AM-630 alone (1 μM in Fig. 7), vehicle 339.1 ± 15.6",168.1 ± 15.4 osteoclasts per well
CCCn1c(C)c(C(=O)c2cccc3ccccc23)c2ccccc21 [JWH-015],effect of co-incubation with RID-B on TNF-α levels,[3],have no effect
same,"effect on osteoclast development, ligand alone",[5],significantly reduce osteoclast development
same,effect of co-incubation on anti-osteoclastogenic effect of RID-B,[5],little consequence on the effects of RID-B

# — paper PMC6487498 (Toxicology and applied pharmacology, 2018)
